UBC9 SUMO inh = SUMOylation inhibition; HTRF SUMOylation assay, SAE1/SAE2 + UBC9, in vitro; inhibition, % at 35 µM; hit rate 0.36% among 290,000; in the data active means inhibition above about 50%, passing the limit was not always enough; inconclusive means no clear call, values can overlap the other calls
TDP2 inh = TDP2 (human) inhibition, absorbance primary screen. O95551. recombinant TDP2, T5PNP hydrolysis, p-nitrophenol absorbance 415 nm. inhibition, % at 12.8 µM. hit rate 0.34% among 370,000. AID 720702;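 active means inhibition above the mean of all tested compounds plus 3 SD, set per campaign, cut at about 25% in these data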
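Read-out basis: percent inhibition. System: recombinant human TDP2. Buffer or medium: Mg2+-containing Tris-HCl buffer, pH 7.5. Repeats: single replicate. Timing: reaction 2 h, 37 °C. Benchmarks: high control without enzyme, low control DMSO plus TDP2. Probe or stimulus: 5 mM T5PNP. Doses: 12.8 µM only. Measured by: epi absorbance of p-nitrophenol freed from T5PNP by hydrolysis.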
GASC-1 inh = human JMJD2C demethylase inhibition | Q9H3R0 | GST-JMJD2C(1-420) H3K9me3 demethylation, DELFIA europium | inhibition, % at 2.35 µM | hit rate 0.069% among 330,000;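 active means more than half of a compound's replicate wells show inhibition beyond 50%, single wells judged on their own value; inconclusive means some, but no more than half, of replicates pass 50% inhibition; inactive means no replicate passes 50% inhibition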;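 further: signal counts dimethyl H3K9 product captured on neutravidin plate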
Target sequence (Q9H3R0 1-420 limits assumed): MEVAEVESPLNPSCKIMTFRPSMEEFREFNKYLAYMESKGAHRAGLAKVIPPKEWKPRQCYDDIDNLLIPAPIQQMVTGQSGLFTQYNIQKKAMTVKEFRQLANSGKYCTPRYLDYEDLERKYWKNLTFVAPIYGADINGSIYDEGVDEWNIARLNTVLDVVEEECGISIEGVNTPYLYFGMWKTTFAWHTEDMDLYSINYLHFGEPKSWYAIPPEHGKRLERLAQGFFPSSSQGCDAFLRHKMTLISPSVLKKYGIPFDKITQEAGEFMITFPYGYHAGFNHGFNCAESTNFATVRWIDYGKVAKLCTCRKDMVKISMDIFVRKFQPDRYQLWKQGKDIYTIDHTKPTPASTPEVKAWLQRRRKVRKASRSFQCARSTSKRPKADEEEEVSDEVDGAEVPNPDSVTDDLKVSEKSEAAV
PAD4 FP inh = blocks human protein arginine deiminase 4; Q9UM07; recombinant PAD4, RCA probe fluorescence polarization; inhibition, % at 6.36 µM; hit rate 0.41% among 330,000; AID 485272;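 active means percent inhibition above a cutoff equal to the mean of all tested compounds plus 3 SD, cut at about 15% in these data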
Apaf1 inhib = human Apaf-1 inhibition | O14727 | reconstituted apoptosome caspase-3 activity, DEVD-Rh110 fluorescence | inhibition, % at 20 µM | hit rate 0.71% among 330,000 | AID 489030; active means inhibition of at least 40% at 20 µM
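Material: reconstituted apoptosome with Apaf-1, cytochrome c, caspase-9, procaspase-3, dATP / Buffer or medium: pH 7.5 Hepes buffer with CHAPS, BSA, DTT / Also added: cytochrome c with DEVD-Rh110 / Schedule: compound with Apaf-1, dATP, procaspase-3 30 min, then 50 min reaction, room temperature / Technique: rhodamine 110 fluorescence at Ex 480/Em 540 nm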
GSTO1 inh = blocks human GSTO1 in RBBP9 counter-screen. P78417. recombinant GSTO1, activity-based probe fluorescence polarization. inhibition, % at 5.96 µM. hit rate 1.1% among 300,000. AID 1974;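 active means inhibition above the campaign mean inhibition plus 3 SD, cut at about 35% in these data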
A number is an active result; - = inactive; ? = inconclusive; . = no result given. Compounds with a hit are over-represented: about 1.6% of the library has one in this group of screens.

SMILES	UBC9 SUMO inh	TDP2 inh	GASC-1 inh	PAD4 FP inh	Apaf1 inhib	GSTO1 inh
CCCC(=O)N1CCC[C@]2(CC[C@@H](CCC(=O)OCC)O2)C1	.	-	.	.	.	.
CC(C)CNC(=O)CC1Oc2ccccc2NC1=O (stereo not drawn)	.	-	.	.	.	.
Cc1cccc(NC(=O)[C@@H]2CC(=O)O[C@@H]2c2ccccc2)c1C	.	-	.	.	.	.
NC1=NC[C@H](Cc2ccc(O)cc2)N1CC1CCCCC1	-	-	-	-	-	-
O=[N+]([O-])c1ccccc1NC(=S)N/N=C/c1ccc(O)c(O)c1	-	-	-	-	-	50
CN(C)S(=O)(=O)c1cccc(N=C2NN=C(c3ccccc3)CS2)c1	-	-	-	-	.	-
O=S(=O)(N[C@@H]1CCCC[C@H]1N1CCOCC1)c1ccc(Cl)cc1	.	-	.	.	.	.
NNC(=O)c1nn(-c2ccc(Cl)cc2)ccc1=O	-	-	55	-	-	-
CCc1nnc(NC(=O)CSc2nnc(COc3cccc(C)c3)o2)s1	-	-	-	-	-	35
C[C@H]1[C@@H](OC(=O)NCCc2ccccc2)CC[C@@]23CCCN2C(=O)CCC[C@@H]13	.	-	.	.	.	.
O=[N+]([O-])c1ccc2nc(CCCc3nc4ccc([N+](=O)[O-])cc4[nH]3)[nH]c2c1	69	-	-	-	-	-
CC[C@H](C)[C@@H](C(=O)NCCCCCCCCCCC(=O)N1CCN(C(=O)OC(C)(C)C)CC1)n1cc(CCCCN=C(NC(=O)OC(C)(C)C)NC(=O)OC(C)(C)C)nn1	.	.	-	-	56	-
COc1cc(C(=O)N/N=C/c2cc([N+](=O)[O-])cs2)cc(OC)c1OC	68	-	-	-	-	-
COc1cccc2cc(-c3ccnc(=S)[nH]3)oc12	-	.	-	45	-	-
COc1cc2c(C#N)c(N3CCCCC3)nc(N)c2c(N)n1	-	-	-	-	97	-
COc1ccc(-c2csc(NC(=O)c3ccccc3NS(=O)(=O)c3ccc(F)c(F)c3)n2)cc1	67	-	-	-	-	-
COc1cccc(/C=C/c2[nH]c(=O)[nH]c(=O)c2[N+](=O)[O-])c1O	-	-	-	-	-	36
CN(c1ccc(OCC(=O)N2CCCCC2)cc1)S(=O)(=O)c1cccs1	-	-	64	-	-	-
O=C(COc1ccc(Cl)cc1Cl)Nc1ccc(C(=O)Nc2ccccc2C(=O)O)cc1	59	-	-	-	-	-
COc1cc(C2C(C#N)=C(N)Oc3n[nH]c(-c4ccncc4)c32)cc(OC)c1OC (stereo not drawn)	-	-	-	-	-	-
COc1ccc(-c2nc3ccc([N+](=O)[O-])cc3[nH]2)cc1	55	-	-	-	.	-
CCOC(=O)C1CCN(c2nc(N)c3c(N)nc(SCC(=O)O)cc3c2C#N)CC1	100	-	?	.	.	.
CC(C)CCN(C(=O)C1=COCCO1)c1c(N)n(Cc2ccccc2)c(=O)[nH]c1=O	.	-	75	-	-	-
COc1cc2c(cc1OC)C(c1ccc(-c3ccc(Cl)c(Cl)c3)o1)=NCC2	-	-	-	-	41	-
CC(C)[C@H](NC(=O)[C@@H]1CCCN1)C(=O)N1CCC2CCN(S(=O)(=O)c3ccccc3)CC21 (stereo partly drawn)	.	-	.	.	.	.
SMILES	UBC9 SUMO inh	TDP2 inh	GASC-1 inh	PAD4 FP inh	Apaf1 inhib	GSTO1 inh
Cc1cc(C(=O)OCCCN(C)C2CN(Cc3cn(Cc4ccccc4C(F)(F)F)nn3)S(=O)(=O)C2)no1 (stereo not drawn)	.	-	.	.	.	.
O=C(Nc1ccc(NC(=O)c2ccccc2Cl)c(Cl)c1)c1ccccn1	.	-	.	.	.	.
CC1=NOC(=O)/C1=C\c1ccc(-c2ccc(Br)cc2C(=O)O)o1	-	-	-	-	-	-
COC(=O)CCC(=O)OC1(C)C(=O)C=C2C=C(C3CC3)N(c3ccccc3)C=C2C1=O (stereo not drawn)	-	-	-	-	-	-
CN(CCO)c1cc(Sc2nc3ccccc3s2)c2nonc2c1[N+](=O)[O-]	-	-	-	-	52	-
COC(=O)c1ccccc1NC(=S)N1CCC(N2CCCCC2)CC1	-	-	-	-	-	-
C#CCOCCOCCOCCNc1nc(N2CCN(C(=O)[C@H]([C@@H](C)CC)n3cc([C@@H](N)CO)nn3)CC2)nc(N2CCN(C(=O)[C@H](Cc3cc4ccccc4[nH]3)n3cc([C@@H](N)Cc4ccc(O)cc4)nn3)CC2)n1	-	.	-	-	57	-
O=C(COc1ccc2oc(-c3ccco3)cc(=O)c2c1)N1CCCCC1	52	-	-	-	-	-
